From ChEMBL document CHEMBL3351677, “Design and synthesis of azaisoflavone analogs as phytoestrogen mimetics” (Eur J Med Chem, 2014)
Activity calls are given as the source filed them. No cut-off for these calls is given here.

Columns and labels:
[1] = test system: MCF7; experiment: Stimulation of growth in human MCF7 cells at 0.1 to 20 uM after 4 days by MTT assay; type: functional, cell-based
In short: (§1)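 MCF-7 cells kept in DMEM with 10% FBS, then held 3 days in phenol red-free DMEM with 5% charcoal-dextran stripped FBS. Seeded at 1.5 × 10³ cells/well for 24 h, then treated with samples for 4 days; 0.1 nM E2 and 100 nM ICI served as controls. MTT (5 mg/mL in PBS) was added for 2 h, formazan dissolved in DMSO and absorbance read. Three independent experiments, mean ± SD, Dunnett test.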

[2] = test system: MCF7; experiment: Growth inhibition in human MCF7 cells at 20 to 100 uM after 4 days by MTT assay; type: functional, cell-based; in short: as §1
[3] = test system: CV-1; experiment: Selectivity ratio of maximum activation of human ERbeta expressed in CV1 cells to maximum activation of human ERalpha expressed in CV1 cells; type: cell-based
In short: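 CV-1 cells held in phenol red-free DMEM with 5% stripped FBS for 3 days, seeded at 1.5 × 10⁵ cells/well. Next day they were co-transfected for 6 h with 30 ng hERα or hERβ plus 100 ng ERE-luciferase, with a β-galactosidase vector for normalization. Treated 24 h, then luciferase read, β-gal absorbance at 410 nm. Each subtype's activation expressed relative to maximum with 20 nM E2; at least three experiments.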

[4] = test system: MCF7; experiment: Stimulation of growth in human MCF7 cells at 5 to 20 uM after 4 days by MTT assay; type: functional, cell-based; in short: as §1
[5] = test system: MCF7; experiment: Growth inhibition in human MCF7 cells at 50 to 100 uM after 4 days by MTT assay; type: functional, cell-based; in short: as §1
[6] = species: Homo sapiens; experiment: Selectivity ratio of maximum inhibition of recombinant human ERbeta to maximum inhibition of recombinant human ERalpha by competitive binding assay
In short: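 Competitive binding with [³H]-E2 (1 nM) for ERα and ERβ. Bound and free ligand separated by centrifugation at 12,000 × g for 2 min; supernatant radioactivity counted by liquid scintillation. Bound [³H]-E2 expressed relative to maximum receptor-bound ligand (10⁻⁷ M E2), versus 0.1% DMSO control; at least three separate experiments.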

[7] = test system: MCF7; experiment: Growth inhibition in human MCF7 cells at 5 to 100 uM after 4 days by MTT assay; type: functional, cell-based; in short: as §1

Row | Selectivity ratio [6] | Compound | Activity [1] | growth inhibition (GI) [2] | Selectivity ratio [3] | Activity [4] | growth inhibition (GI) [5] | growth inhibition (GI) [7]
1 |  | O=c1c(-c2ccc(O)cc2)coc2cc(O)cc(O)c12 | Active | Active |  |  |  | 
2 |  | Cn1cc(-c2ccc(O)cc2)c(=O)c2ccc(O)cc21 |  |  | 6.4 |  |  | 
3 | 1.6 | CCn1cc(-c2ccc(O)cc2)c(=O)c2c(O)cc(O)cc21 |  |  | 0.8 | Active | Active | 
4 |  | CCn1cc(-c2ccc(O)cc2)c(=O)c2ccc(O)cc21 |  |  | 2.9 | Active | Active | 
5 |  | CCCn1cc(-c2ccc(O)cc2)c(=O)c2ccccc21 |  |  | 0.5 | Active | Active | 
6 |  | O=c1c(-c2ccc(O)cc2)cn(Cc2ccccc2)c2cc(O)ccc12 |  |  | 1 |  |  | Active
7 | 2.6 | Cn1cc(-c2ccc(O)cc2)c(=O)c2c(O)cc(O)cc21 |  |  | 1.3 | Active | Active | 
8 |  | CC(C)CCn1cc(-c2ccc(O)cc2)c(=O)c2ccc(O)cc21 |  |  | 3.4 |  |  | Active
9 | 1.4 | CCCn1cc(-c2ccc(O)cc2)c(=O)c2c(O)cc(O)cc21 |  |  | 0.3 |  |  | Active
10 | 12 | O=c1c(-c2ccc(O)cc2)c[nH]c2cc(O)cc(O)c12 |  |  | 2.9 | Active | Active | 
11 |  | O=c1c(-c2ccc(O)cc2)c[nH]c2cc(O)ccc12 |  |  | 1.3 |  |  | 
12 |  | CCCn1cc(-c2ccc(O)cc2)c(=O)c2ccc(O)cc21 |  |  | 1.6 | Active | Active | 
